Assay results as given in ChEMBL document CHEMBL1140782, “Nitrogen-appended N-alkylsulfonamides as inhibitors of gamma-secretase” (Bioorg Med Chem Lett, 2008).

What follows are compounds tested on Brain (assay: Drug level in Tg2576 beta-APP-Swedish transgenic mouse brain at 200 umol/kg, po). Conditions: in vivo, read-out: Drug uptake.
Format: ADME, organism-based
How it was run: (§1)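 Tg2576 βAPP-Swedish transgenic mice received a single oral dose of 200 µmol/kg. At 3 h after dosing, brain Aβ was measured as percent reduction, and compound concentrations were measured in plasma and brain in nM, reported as mean ± deviation.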
With `C[C@H](CCCn1cnnn1)N(c1cc(Cl)ccc1CO)S(=O)(=O)c1ccc(Cl)cc1` the concentration was 1.16 µM.
With `C[C@H](CCCN(C)S(C)(=O)=O)N(c1cc(Cl)ccc1CO)S(=O)(=O)c1ccc(Cl)cc1` the concentration was 0.759 µM.

Each compound was assayed on Plasma (assay: Drug level in Tg2576 beta-APP-Swedish transgenic mouse plasma at 200 umol/kg, po). Conditions: in vivo.
Format: ADME, organism-based
How it was run: as §1
Work on `C[C@H](CCCn1cnnn1)N(c1cc(Cl)ccc1CO)S(=O)(=O)c1ccc(Cl)cc1` yielded a concentration of 5.47 µM.
`C[C@H](CCCN(C)S(C)(=O)=O)N(c1cc(Cl)ccc1CO)S(=O)(=O)c1ccc(Cl)cc1` gave a concentration of 12.3 µM.

The compounds below were run against Gamma-secretase (assay: Inhibition of human gamma secretase in H4 cells assessed as reduction of amyloid beta-40 levels). Conditions: not given.
Format: cell-based
How it was run: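 Cells were plated in 96 wells and allowed to attach. Medium was then replaced with Ultraculture containing compound at a final 1% DMSO, and cells were incubated overnight. Aβ40 in the conditioned medium was measured by sandwich ELISA, using a C-terminal Aβ40-specific monoclonal capture antibody and an HRP-labelled N-terminal Aβ monoclonal antibody for detection.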
`C[C@H](CCCn1cnnn1)N(c1cc(Cl)ccc1CO)S(=O)(=O)c1ccc(Cl)cc1` gave an IC50 of 0.51 nM.
For `C[C@H](CCCn1nnnc1-c1ccccc1)N(c1cc(Cl)ccc1CO)S(=O)(=O)c1ccc(Cl)cc1`, the IC50 was 15 nM.
In the case of `C[C@H](CCCN1CCCS1(=O)=O)N(c1cc(Cl)ccc1CO)S(=O)(=O)c1ccc(Cl)cc1`, the IC50 is reported as 1.1 nM.
Work on `C[C@H](CCCNC1CCCO1)N(c1cc(Cl)ccc1CO)S(=O)(=O)c1ccc(Cl)cc1` (stereo partly specified) yielded an IC50 of 29 nM.
`C[C@H](CCCN1CCN(C)CC1)N(c1cc(Cl)ccc1CO)S(=O)(=O)c1ccc(Cl)cc1` was tested, and the IC50 was 29 nM.
Compound `C[C@H](CCCN1CCc2ccccc2C1)N(c1cc(Cl)ccc1CO)S(=O)(=O)c1ccc(Cl)cc1` has an IC50 of 84 nM.
Compound `C[C@H](CCCn1nccn1)N(c1cc(Cl)ccc1CO)S(=O)(=O)c1ccc(Cl)cc1` has an IC50 of 12 nM.
`C[C@H](CCCn1cncn1)N(c1cc(Cl)ccc1CO)S(=O)(=O)c1ccc(Cl)cc1` showed an IC50 of 4.8 nM.
With `CCC[C@@H](C)N(c1cc(Cl)ccc1CO)S(=O)(=O)c1ccc(Cl)cc1` the IC50 was 5 nM.
`C[C@H](CCCN(C)C)N(c1cc(Cl)ccc1CO)S(=O)(=O)c1ccc(Cl)cc1` gave an IC50 of 6.5 nM.
`C[C@H](CCCN)N(c1cc(Cl)ccc1CO)S(=O)(=O)c1ccc(Cl)cc1` gave an IC50 of 288 nM.
Compound `C[C@H](CCCn1nnc(N(C)C)n1)N(c1cc(Cl)ccc1CO)S(=O)(=O)c1ccc(Cl)cc1` has an IC50 of 5.6 nM.
With `C[C@H](CCCNS(=O)(=O)c1ccccc1)N(c1cc(Cl)ccc1CO)S(=O)(=O)c1ccc(Cl)cc1` the IC50 was 7.4 nM.
Compound `C[C@H](CCCNC=O)N(c1cc(Cl)ccc1CO)S(=O)(=O)c1ccc(Cl)cc1` has an IC50 of 5.1 nM.
For `C[C@H](CCCN1CCCCC1)N(c1cc(Cl)ccc1CO)S(=O)(=O)c1ccc(Cl)cc1`, the IC50 was 50 nM.
Work on `C[C@H](CCCn1ccnn1)N(c1cc(Cl)ccc1CO)S(=O)(=O)c1ccc(Cl)cc1` yielded an IC50 of 0.9 nM.
Work on `C[C@H](CCCn1ccnc1)N(c1cc(Cl)ccc1CO)S(=O)(=O)c1ccc(Cl)cc1` yielded an IC50 of 11 nM.
Compound `Cc1nnnn1CCC[C@@H](C)N(c1cc(Cl)ccc1CO)S(=O)(=O)c1ccc(Cl)cc1` has an IC50 of 0.75 nM.
Compound `C[C@H](CCCNC(=O)c1ccccc1)N(c1cc(Cl)ccc1CO)S(=O)(=O)c1ccc(Cl)cc1` has an IC50 of 15 nM.
Work on `C[C@H](CCCNC(=O)CO)N(c1cc(Cl)ccc1CO)S(=O)(=O)c1ccc(Cl)cc1` yielded an IC50 of 8.1 nM.
With `COCC(=O)NCCC[C@@H](C)N(c1cc(Cl)ccc1CO)S(=O)(=O)c1ccc(Cl)cc1` the IC50 was 6.9 nM.
`C[C@H](CCCn1cccn1)N(c1cc(Cl)ccc1CO)S(=O)(=O)c1ccc(Cl)cc1` showed an IC50 of 18 nM.
`C[C@H](CCCNC(=O)CCc1ccccc1)N(c1cc(Cl)ccc1CO)S(=O)(=O)c1ccc(Cl)cc1` gave an IC50 of 72 nM.
Compound `CCC(=O)NCCC[C@@H](C)N(c1cc(Cl)ccc1CO)S(=O)(=O)c1ccc(Cl)cc1` has an IC50 of 13 nM.
`Cc1nnn(CCC[C@@H](C)N(c2cc(Cl)ccc2CO)S(=O)(=O)c2ccc(Cl)cc2)n1` showed an IC50 of 6.1 nM.
`C[C@H](CCCNC(=O)Cc1ccccc1)N(c1cc(Cl)ccc1CO)S(=O)(=O)c1ccc(Cl)cc1` showed an IC50 of 26 nM.
With `C=C(Cl)CN(c1cc(Cl)ccc1CO)S(=O)(=O)c1ccc(C)cc1` the IC50 was 850 nM.
`C[C@H](CCCN(C)S(C)(=O)=O)N(c1cc(Cl)ccc1CO)S(=O)(=O)c1ccc(Cl)cc1` showed an IC50 of 0.32 nM.
`C[C@H](CCCNc1ccccc1)N(c1cc(Cl)ccc1CO)S(=O)(=O)c1ccc(Cl)cc1` was tested, and the IC50 was 36 nM.
With `CC(C)C(=O)NCCC[C@@H](C)N(c1cc(Cl)ccc1CO)S(=O)(=O)c1ccc(Cl)cc1` the IC50 was 14 nM.
`C[C@H](CCCNC(=O)[C@@H](O)c1ccccc1)N(c1cc(Cl)ccc1CO)S(=O)(=O)c1ccc(Cl)cc1` showed an IC50 of 2.9 nM.
With `C[C@H](CCCn1nnc(-c2ccccc2)n1)N(c1cc(Cl)ccc1CO)S(=O)(=O)c1ccc(Cl)cc1` the IC50 was 61 nM.
`C[C@H](CCCn1ncnn1)N(c1cc(Cl)ccc1CO)S(=O)(=O)c1ccc(Cl)cc1` showed an IC50 of 1.2 nM.
In the case of `C[C@H](CCCNS(C)(=O)=O)N(c1cc(Cl)ccc1CO)S(=O)(=O)c1ccc(Cl)cc1`, the IC50 is reported as 0.23 nM.
In the case of `C[C@H](CCCn1nnnc1N(C)C)N(c1cc(Cl)ccc1CO)S(=O)(=O)c1ccc(Cl)cc1`, the IC50 is reported as 0.53 nM.
With `CNCCC[C@@H](C)N(c1cc(Cl)ccc1CO)S(=O)(=O)c1ccc(Cl)cc1` the IC50 was 262 nM.
Work on `CC(=O)NCCC[C@@H](C)N(c1cc(Cl)ccc1CO)S(=O)(=O)c1ccc(Cl)cc1` yielded an IC50 of 7.3 nM.
For `C[C@H](CCCNC(=O)[C@H](O)c1ccccc1)N(c1cc(Cl)ccc1CO)S(=O)(=O)c1ccc(Cl)cc1`, the IC50 was 1.6 nM.
With `C[C@H](CCCN1CCOCC1)N(c1cc(Cl)ccc1CO)S(=O)(=O)c1ccc(Cl)cc1` the IC50 was 3.1 nM.

Each compound was assayed on Mus musculus (assay: Reduction of amyloid beta levels in Tg2576 beta-APP-Swedish transgenic mouse at 200 umol/kg, po after 3 hrs). Conditions: not given.
Format: functional
Design: scale not given: the % may be the effect or the level left
How it was run: as §1
`C[C@H](CCCn1cnnn1)N(c1cc(Cl)ccc1CO)S(=O)(=O)c1ccc(Cl)cc1` gave an Activity of 41%.
`C[C@H](CCCN(C)S(C)(=O)=O)N(c1cc(Cl)ccc1CO)S(=O)(=O)c1ccc(Cl)cc1` showed an Activity of 27%.

What follows are compounds tested on Mus musculus (assay: Reduction of amyloid beta levels in Tg2576 beta-APP-Swedish transgenic mouse at 500 umol/kg, po after 3 hrs). Conditions: not given.
Format: functional
Design: scale not given: the % may be the effect or the level left
`CCC[C@@H](C)N(c1cc(Cl)ccc1CO)S(=O)(=O)c1ccc(Cl)cc1` was tested, and the Activity was 25%.
